Test results published in paper PMC8520054 (Asian Journal of Pharmaceutical Sciences, 2021).

Assays:
[1] = test system: Th17 (CD4+IL-17+) and Treg (CD4+Foxp3+) cells; test: Flow cytometry of Th17 and Treg cells in draining lymph nodes of AIA rats; assay type: in vivo, SD rats; details: Day 24, n = 7
Summary of the method: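 Arthritis induced in SD rats on Day 1 by subcutaneous paw injection of 50 µl CFA (10 mg/ml Mycobacterium tuberculosis). Groups (n = 7) given i.v. PBS, free peptide or peptide-loaded nanoparticles (0.75 mg/kg peptide) daily for one week; healthy rats as normal control. On Day 24, popliteal draining lymph nodes sieved (300-mesh) to single cells; CD4+IL-17+ and CD4+Foxp3+ subsets by flow cytometry; mean ± SD.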

[2] = test system: TNF-α, IL-1β, IL-6, IL-17A in joint homogenates; test: Inflammatory cytokines in joint homogenates of AIA rats; assay type: in vivo, SD rats; details: ELISA, i.v. 0.75 mg/kg peptide every day for one week, n = 7
Summary of the method: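 SD rats made arthritic on Day 1 by 50 µl CFA (10 mg/ml M. tuberculosis) injected s.c. into paws. Arthritic rats (n = 7/group) then dosed i.v. daily for one week with PBS, free peptide or nanoparticle formulation at 0.75 mg/kg peptide; untreated healthy rats as reference. After 14 d, joint tissues cut up and homogenised; TNF-α, IL-1β, IL-6, IL-17A quantified by ELISA; mean ± SD.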

[3] = Biocompatibility in AIA rats: blood cell counts and body weight; assay type: in vivo, SD rats; details: compared to the normal group, n = 7
[4] = test system: adjuvant-induced arthritis (AIA) rat model; test: In vivo therapeutic efficacy in adjuvant-induced arthritis; parameters: species or system SD rats; details: AIA rats, i.v. 0.75 mg/kg peptide every day for one week, n = 7, vs PBS
Summary of the method: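 Adjuvant arthritis was induced in male SD rats by s.c. CFA into the paws on Day 1 and was largely established by Day 10. Groups of n = 7, plus healthy controls, received daily i.v. PBS, free peptide or nanoparticles (0.75 mg/kg peptide) for one week. Body weight, paw thickness and joint score were recorded daily. Each paw was graded 0–4 for erythema/swelling, giving a maximum of 16 per rat. Values are mean ± SD; groups were compared by Student's t-test.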

ankle joints of AIA rats = test: Joint histology; assay type: in vivo, SD rats; details: i.v. 0.75 mg/kg peptide every day for one week
Summary of the method: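 CFA-induced arthritic SD rats received daily i.v. PBS, free peptide or nanoparticles (0.75 mg/kg peptide) for one week; healthy rats served as controls. Rats were sacrificed after 14 d. Ankle joints were fixed in 4% paraformaldehyde for 3 d, decalcified in 15% EDTA-2Na and sectioned. Sections were stained with HE, or immunostained with IL-17A and MPO antibodies plus secondary antibodies. n = 7.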

Sequence: AMVSEFLKQAWFIENEEQEYVQTVK [Ac2–26]
- proportion of Treg cells in draining lymph nodes [1]: unable to increase the proportion of Treg
- expression of IL-1β in joint homogenates [2]: unable to effectively decrease the inflammatory level
- expression of IL-6 in joint homogenates [2]: unable to effectively decrease the inflammatory level
- expression of IL-17A in joint homogenates [2]: unable to effectively decrease the inflammatory level
- expression of TNF-α in joint homogenates [2]: unable to effectively decrease the inflammatory level
- count of platelets (PLT) [3]: no significant difference
- count of white blood cells (WBC) [3]: no significant difference
- paw thickness [4]: limited reduction of the paw thickness
- expression of IL-17A in joint tissues (immunohistochemistry) (ankle joints of AIA rats): clearly visible
- expression of MPO in joint tissues (immunohistochemistry) (ankle joints of AIA rats): slightly attenuate the expression of MPO
- pathological condition of ankle joints (HE staining) (ankle joints of AIA rats; n = 7): extensive inflammation infiltration, tissue damage and cartilage destruction
